In ChEMBL document CHEMBL1250448, “Inhibitor hijacking of Akt activation” (Nat Chem Biol, 2009):

Experiments:
[1] = biological target: Tyrosine-protein kinase HCK (Homo sapiens) (UniProt P08631); test: Inhibition of HCK at 1 uM in presence of 10 uM ATP by Select Screen kinase assay relative to untreated control
How it was run: (§1)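 Single-concentration profiling at 1 μM against a panel of 220 purified kinases, run as an outsourced SelectScreen kinase profiling service. Activity is expressed as percent inhibition.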

[2] = biological target: Vascular endothelial growth factor receptor 1 (Homo sapiens) (UniProt P17948); test: Inhibition of FLT1 at 1 uM in presence of 100 uM ATP by Select Screen kinase assay relative to untreated control; how it was run: as §1
Chain of Vascular endothelial growth factor receptor 1 (Homo sapiens) (P17948 whole entry): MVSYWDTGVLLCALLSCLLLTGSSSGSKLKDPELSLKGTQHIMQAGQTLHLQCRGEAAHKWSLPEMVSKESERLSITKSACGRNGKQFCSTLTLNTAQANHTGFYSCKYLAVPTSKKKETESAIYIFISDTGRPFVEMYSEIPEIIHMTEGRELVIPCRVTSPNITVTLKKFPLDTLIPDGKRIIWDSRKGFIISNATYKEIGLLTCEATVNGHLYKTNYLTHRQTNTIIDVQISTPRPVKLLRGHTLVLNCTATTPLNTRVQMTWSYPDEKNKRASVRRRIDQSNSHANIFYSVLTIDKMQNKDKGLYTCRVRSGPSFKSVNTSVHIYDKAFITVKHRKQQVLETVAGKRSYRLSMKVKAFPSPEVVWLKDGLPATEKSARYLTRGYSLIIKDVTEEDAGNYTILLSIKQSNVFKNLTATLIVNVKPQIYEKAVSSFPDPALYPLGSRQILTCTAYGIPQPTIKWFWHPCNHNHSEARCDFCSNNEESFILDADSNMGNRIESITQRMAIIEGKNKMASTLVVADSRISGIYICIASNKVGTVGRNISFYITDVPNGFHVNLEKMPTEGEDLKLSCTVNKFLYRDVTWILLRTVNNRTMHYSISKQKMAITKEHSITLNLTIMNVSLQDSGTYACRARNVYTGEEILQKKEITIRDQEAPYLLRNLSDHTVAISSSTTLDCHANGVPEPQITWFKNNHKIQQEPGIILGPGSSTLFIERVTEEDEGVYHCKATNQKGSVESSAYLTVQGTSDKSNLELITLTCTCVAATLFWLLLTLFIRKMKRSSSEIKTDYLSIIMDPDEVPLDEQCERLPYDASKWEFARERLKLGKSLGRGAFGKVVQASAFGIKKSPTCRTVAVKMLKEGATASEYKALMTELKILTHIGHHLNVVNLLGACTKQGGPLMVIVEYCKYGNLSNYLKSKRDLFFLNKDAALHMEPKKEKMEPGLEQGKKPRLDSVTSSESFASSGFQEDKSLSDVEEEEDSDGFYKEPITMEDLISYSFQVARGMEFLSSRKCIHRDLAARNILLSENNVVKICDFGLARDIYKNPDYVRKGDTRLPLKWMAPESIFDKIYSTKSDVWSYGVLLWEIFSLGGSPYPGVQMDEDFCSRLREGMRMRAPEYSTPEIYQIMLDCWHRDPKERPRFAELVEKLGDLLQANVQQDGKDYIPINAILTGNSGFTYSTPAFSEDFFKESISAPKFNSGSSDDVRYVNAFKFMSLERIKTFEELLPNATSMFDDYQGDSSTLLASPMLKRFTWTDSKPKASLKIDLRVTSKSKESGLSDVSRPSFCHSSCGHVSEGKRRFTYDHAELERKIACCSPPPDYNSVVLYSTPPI

[3] = biological target: Protein-tyrosine kinase 6 (Homo sapiens) (UniProt Q13882); test: Inhibition of PTK6 at 1 uM in presence of 10 uM ATP by Select Screen kinase assay relative to untreated control
Chain of Protein-tyrosine kinase 6 (Homo sapiens) (Q13882 whole entry, looked up): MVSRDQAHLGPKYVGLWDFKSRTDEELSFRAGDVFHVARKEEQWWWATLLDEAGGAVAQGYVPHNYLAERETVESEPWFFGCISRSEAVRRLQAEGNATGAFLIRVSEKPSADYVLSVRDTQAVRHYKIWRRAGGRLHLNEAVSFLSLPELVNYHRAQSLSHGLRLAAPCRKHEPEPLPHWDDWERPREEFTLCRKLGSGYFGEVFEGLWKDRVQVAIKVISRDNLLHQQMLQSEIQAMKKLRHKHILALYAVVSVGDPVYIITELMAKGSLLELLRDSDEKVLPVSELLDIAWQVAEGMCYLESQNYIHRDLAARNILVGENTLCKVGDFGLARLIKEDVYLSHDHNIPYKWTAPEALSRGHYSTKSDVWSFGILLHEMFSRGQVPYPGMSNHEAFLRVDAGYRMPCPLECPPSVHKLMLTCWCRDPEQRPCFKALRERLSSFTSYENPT
How it was run: (§2)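 Commercial SelectScreen profiling panel of 220 purified kinases. Each kinase was tested at a single inhibitor concentration of 1 μM, and activity was expressed as percent inhibition.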

[4] = biological target: Leukocyte tyrosine kinase receptor (Homo sapiens) (UniProt P29376); test: Inhibition of LTK at 1 uM in presence of 10 uM ATP by Select Screen kinase assay relative to untreated control; how it was run: as §1
Chain of Leukocyte tyrosine kinase receptor (Homo sapiens) (P29376 whole entry): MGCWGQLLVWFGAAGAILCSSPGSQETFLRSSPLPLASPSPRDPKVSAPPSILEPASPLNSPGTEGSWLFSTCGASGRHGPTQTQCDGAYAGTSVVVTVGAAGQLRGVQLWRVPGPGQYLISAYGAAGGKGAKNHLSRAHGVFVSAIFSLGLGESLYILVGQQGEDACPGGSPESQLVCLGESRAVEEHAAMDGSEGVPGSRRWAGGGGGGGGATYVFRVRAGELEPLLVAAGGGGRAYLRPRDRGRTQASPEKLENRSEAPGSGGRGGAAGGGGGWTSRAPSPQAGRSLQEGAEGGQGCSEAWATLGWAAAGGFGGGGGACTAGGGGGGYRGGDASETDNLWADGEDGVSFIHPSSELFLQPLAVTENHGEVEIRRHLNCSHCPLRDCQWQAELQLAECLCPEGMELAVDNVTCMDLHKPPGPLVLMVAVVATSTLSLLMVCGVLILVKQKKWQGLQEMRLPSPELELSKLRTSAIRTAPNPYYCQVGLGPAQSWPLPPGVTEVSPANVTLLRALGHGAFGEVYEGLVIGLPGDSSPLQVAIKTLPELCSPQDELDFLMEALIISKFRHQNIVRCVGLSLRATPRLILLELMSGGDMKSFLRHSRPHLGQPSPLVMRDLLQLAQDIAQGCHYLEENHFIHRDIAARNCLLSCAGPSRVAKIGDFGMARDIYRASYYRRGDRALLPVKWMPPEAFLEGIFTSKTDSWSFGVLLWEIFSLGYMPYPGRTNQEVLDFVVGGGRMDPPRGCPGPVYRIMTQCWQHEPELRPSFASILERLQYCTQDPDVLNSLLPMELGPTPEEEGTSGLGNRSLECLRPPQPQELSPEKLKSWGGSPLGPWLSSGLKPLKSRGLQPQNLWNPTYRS

[5] = biological target: G protein-coupled receptor kinase 6 (Homo sapiens) (UniProt P43250); test: Inhibition of GRK6 at 1 uM in presence of 10 uM ATP by Select Screen kinase assay relative to untreated control; how it was run: as §1
Chain of G protein-coupled receptor kinase 6 (Homo sapiens) (P43250 whole entry, looked up): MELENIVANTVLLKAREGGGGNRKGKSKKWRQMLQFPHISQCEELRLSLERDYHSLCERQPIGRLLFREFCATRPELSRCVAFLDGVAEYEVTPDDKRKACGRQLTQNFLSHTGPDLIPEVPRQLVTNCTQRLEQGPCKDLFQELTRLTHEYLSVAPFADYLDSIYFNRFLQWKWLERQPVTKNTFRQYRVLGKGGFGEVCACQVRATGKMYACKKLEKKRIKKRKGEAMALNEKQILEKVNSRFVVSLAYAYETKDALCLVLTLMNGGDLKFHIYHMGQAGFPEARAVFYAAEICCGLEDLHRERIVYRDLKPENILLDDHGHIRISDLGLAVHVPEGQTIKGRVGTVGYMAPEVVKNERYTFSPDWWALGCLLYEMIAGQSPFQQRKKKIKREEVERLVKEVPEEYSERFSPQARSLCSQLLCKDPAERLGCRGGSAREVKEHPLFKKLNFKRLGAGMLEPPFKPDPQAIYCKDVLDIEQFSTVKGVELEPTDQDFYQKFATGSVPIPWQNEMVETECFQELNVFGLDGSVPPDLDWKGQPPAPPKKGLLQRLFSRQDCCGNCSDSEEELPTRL

[6] = biological target: T1, Ephrin type-B receptor 2 (Homo sapiens) (UniProt P29323); test: Inhibition of EPHB2 at 1 uM in presence of 10 uM ATP by Select Screen kinase assay relative to untreated control
T1 sequence (whole entry): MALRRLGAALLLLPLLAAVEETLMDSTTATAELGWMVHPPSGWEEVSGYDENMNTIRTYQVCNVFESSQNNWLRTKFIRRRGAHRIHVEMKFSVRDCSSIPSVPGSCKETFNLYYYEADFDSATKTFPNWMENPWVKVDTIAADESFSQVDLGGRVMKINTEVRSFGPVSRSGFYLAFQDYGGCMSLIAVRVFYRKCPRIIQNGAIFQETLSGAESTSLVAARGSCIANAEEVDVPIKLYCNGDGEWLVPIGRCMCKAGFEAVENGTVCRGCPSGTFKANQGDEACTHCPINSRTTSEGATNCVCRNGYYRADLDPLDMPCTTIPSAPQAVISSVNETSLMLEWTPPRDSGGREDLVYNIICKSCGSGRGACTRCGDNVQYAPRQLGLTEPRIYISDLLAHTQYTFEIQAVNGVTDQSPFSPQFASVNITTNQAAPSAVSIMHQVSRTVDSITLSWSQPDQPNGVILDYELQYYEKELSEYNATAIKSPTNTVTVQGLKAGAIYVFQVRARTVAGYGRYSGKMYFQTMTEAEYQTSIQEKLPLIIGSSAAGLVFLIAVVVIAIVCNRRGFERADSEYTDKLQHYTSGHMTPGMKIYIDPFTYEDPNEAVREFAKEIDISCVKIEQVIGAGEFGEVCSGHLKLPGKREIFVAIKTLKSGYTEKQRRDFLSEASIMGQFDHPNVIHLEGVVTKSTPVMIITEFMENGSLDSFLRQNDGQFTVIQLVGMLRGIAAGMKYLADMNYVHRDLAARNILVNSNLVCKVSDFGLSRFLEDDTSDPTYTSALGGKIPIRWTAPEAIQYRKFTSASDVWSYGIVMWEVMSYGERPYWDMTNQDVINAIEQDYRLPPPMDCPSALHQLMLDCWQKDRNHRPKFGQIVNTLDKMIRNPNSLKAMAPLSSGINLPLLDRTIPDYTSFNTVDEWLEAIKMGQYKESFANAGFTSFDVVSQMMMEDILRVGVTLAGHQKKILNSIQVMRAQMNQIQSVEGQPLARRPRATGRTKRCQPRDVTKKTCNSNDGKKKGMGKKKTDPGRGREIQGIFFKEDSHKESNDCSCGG
How it was run: (§3)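 Single-point screen at 1 μM against a panel of 220 purified kinases, run by Invitrogen staff as a SelectScreen profiling service. Read-out is percent inhibition of kinase activity.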

[7] = biological target: SRSF protein kinase 1 (Homo sapiens) (UniProt Q96SB4); test: Inhibition of SRPK1 at 1 uM in presence of 100 uM ATP by Select Screen kinase assay relative to untreated control; how it was run: as §2
[8] = biological target: T2, Dual specificity mitogen-activated protein kinase kinase 6 (Homo sapiens) (UniProt P52564); test: Inhibition of MAP2K6 at 1 uM in presence of 100 uM ATP by Select Screen kinase assay relative to untreated control; how it was run: as §1
T2 sequence (whole entry): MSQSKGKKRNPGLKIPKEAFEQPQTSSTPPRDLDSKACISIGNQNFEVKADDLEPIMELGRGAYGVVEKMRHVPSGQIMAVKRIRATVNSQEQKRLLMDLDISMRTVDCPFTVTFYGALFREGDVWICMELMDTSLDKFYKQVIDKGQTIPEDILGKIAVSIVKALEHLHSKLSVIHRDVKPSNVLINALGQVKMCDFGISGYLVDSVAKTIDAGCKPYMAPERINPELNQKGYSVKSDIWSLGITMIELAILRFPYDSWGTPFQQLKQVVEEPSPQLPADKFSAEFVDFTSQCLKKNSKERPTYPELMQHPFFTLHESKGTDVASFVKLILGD

[9] = biological target: Fibroblast growth factor receptor 2 (Homo sapiens) (UniProt P21802); test: Inhibition of FGFR2 at 1 uM in presence of 10 uM ATP by Select Screen kinase assay relative to untreated control; how it was run: as §1
Chain of Fibroblast growth factor receptor 2 (Homo sapiens) (P21802 22-821 limits assumed): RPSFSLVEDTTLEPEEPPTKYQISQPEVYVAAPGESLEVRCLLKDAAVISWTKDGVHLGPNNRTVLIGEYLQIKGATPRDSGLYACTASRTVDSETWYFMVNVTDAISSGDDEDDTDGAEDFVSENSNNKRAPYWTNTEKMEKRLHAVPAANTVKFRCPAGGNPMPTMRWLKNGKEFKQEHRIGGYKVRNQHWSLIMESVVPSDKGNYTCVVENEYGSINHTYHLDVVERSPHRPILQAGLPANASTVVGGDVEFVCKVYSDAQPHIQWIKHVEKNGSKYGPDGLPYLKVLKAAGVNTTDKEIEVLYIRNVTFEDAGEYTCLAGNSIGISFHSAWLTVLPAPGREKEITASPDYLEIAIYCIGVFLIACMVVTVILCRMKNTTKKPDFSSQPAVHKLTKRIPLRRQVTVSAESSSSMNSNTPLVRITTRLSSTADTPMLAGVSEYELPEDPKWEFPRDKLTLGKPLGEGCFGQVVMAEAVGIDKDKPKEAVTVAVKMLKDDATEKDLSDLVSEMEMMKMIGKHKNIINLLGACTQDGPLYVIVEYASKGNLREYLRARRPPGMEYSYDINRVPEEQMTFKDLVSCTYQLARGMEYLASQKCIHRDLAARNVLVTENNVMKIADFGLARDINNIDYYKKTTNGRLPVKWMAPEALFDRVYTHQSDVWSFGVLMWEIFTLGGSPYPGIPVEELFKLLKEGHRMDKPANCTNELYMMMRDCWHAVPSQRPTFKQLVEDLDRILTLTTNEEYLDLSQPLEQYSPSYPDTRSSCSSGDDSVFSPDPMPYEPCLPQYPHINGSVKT

[10] = biological target: Casein kinase I isoform gamma-2 (Homo sapiens) (UniProt P78368); test: Inhibition of CSNK1G2 at 1 uM in presence of 10 uM ATP by Select Screen kinase assay relative to untreated control; how it was run: as §3
Chain of Casein kinase I isoform gamma-2 (Homo sapiens) (P78368 whole entry, looked up, canonical isoform): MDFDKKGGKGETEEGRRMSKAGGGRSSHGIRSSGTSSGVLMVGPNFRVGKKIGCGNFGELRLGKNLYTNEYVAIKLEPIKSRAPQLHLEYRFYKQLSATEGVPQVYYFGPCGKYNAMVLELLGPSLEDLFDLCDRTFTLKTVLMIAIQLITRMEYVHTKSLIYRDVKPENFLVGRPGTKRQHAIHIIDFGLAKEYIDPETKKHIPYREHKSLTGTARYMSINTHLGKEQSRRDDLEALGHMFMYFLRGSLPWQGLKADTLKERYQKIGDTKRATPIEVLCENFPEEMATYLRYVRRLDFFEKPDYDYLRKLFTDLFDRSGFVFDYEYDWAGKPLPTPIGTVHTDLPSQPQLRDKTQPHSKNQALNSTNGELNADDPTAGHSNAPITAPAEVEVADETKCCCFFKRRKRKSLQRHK

[11] = biological target: Serine/threonine-protein kinase D3 (Homo sapiens) (UniProt O94806); test: Inhibition of PRKCN at 1 uM in presence of 10 uM ATP by Select Screen kinase assay relative to untreated control
[12] = biological target: Vascular endothelial growth factor receptor 2 (Homo sapiens) (UniProt P35968); test: Inhibition of KDR at 1 uM in presence of 10 uM ATP by Select Screen kinase assay relative to untreated control; how it was run: as §1
[13] = biological target: Protein kinase C alpha type (Homo sapiens) (UniProt P17252); test: Inhibition of PRKCA at 1 uM in presence of 10 uM ATP by Select Screen kinase assay relative to untreated control
[14] = biological target: Muscle, skeletal receptor tyrosine-protein kinase (Homo sapiens) (UniProt O15146); test: Inhibition of MUSK at 1 uM in presence of 100 uM ATP by Select Screen kinase assay relative to untreated control
[15] = biological target: Serine/threonine-protein kinase BRSK1 (Homo sapiens) (UniProt Q8TDC3); test: Inhibition of BRSK1 at 1 uM in presence of 10 uM ATP by Select Screen kinase assay relative to untreated control; how it was run: as §3
[16] = biological target: Serine/threonine-protein kinase Sgk1 (Homo sapiens) (UniProt O00141); test: Inhibition of SGK at 1 uM in presence of 10 uM ATP by Select Screen kinase assay relative to untreated control

Chain of Tyrosine-protein kinase HCK (Homo sapiens) (P08631 2-526 limits assumed): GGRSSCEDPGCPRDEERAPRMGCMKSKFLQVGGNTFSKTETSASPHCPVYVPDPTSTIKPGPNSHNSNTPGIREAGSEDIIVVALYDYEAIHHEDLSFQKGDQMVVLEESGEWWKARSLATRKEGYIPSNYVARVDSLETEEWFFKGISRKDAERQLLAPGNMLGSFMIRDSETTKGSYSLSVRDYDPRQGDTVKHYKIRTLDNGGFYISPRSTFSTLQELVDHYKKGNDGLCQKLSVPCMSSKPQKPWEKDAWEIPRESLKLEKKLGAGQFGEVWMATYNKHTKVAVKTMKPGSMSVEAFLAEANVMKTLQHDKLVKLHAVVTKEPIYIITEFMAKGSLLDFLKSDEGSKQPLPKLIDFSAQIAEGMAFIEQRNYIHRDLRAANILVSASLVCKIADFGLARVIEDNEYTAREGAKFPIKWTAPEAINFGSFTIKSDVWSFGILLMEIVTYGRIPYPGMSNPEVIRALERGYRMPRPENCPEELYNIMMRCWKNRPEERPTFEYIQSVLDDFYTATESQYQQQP

| inhibition [1] [%] | inhibition [2] [%] | inhibition [3] [%] | inhibition [4] [%] | inhibition [5] [%] | inhibition [6] [%] | inhibition [7] [%] | inhibition [8] [%] | inhibition [9] [%] | inhibition [10] [%] | inhibition [11] [%] | inhibition [12] [%] | inhibition [13] [%] | inhibition [14] [%] | inhibition [15] [%] | inhibition [16] [%] | SMILES |
| --- | --- | --- | --- | --- | --- | --- | --- | --- | --- | --- | --- | --- | --- | --- | --- | --- |
| 9 | 52 | 9 | 5 | 2 | 7 | 12 | 25 | 51 | 15 | 83 | 79 | 61 | 76 | 75 | 53 | O=C(NCCCNc1nc(Nc2cccc(NC(=O)N3CCCC3)c2)ncc1I)c1cccs1 |
| 15 | 20 | 2 | 7 | 27 | 7 | 12 | 11 | 12 | 12 | 18 | 52 | 21 | 19 | 29 | 13 | COc1ccccc1N1CCN(c2ncnc3[nH]nc(Br)c23)CC1 |

| SMILES | inhibition [1] [%] | inhibition [2] [%] | inhibition [3] [%] | inhibition [4] [%] | inhibition [5] [%] | inhibition [6] [%] | inhibition [7] [%] | inhibition [8] [%] | inhibition [9] [%] | inhibition [10] [%] | inhibition [11] [%] | inhibition [12] [%] | inhibition [13] [%] | inhibition [14] [%] | inhibition [15] [%] | inhibition [16] [%] |
| --- | --- | --- | --- | --- | --- | --- | --- | --- | --- | --- | --- | --- | --- | --- | --- | --- |
| Cc1n[nH]c2ccc(-c3cncc(OC[C@@H](N)Cc4c[nH]c5ccccc45)c3)cc12 | 8 | -2 | 0 | 35 | 78 | 1 | 27 | 40 | 3 | 81 |  |  |  |  |  |  |
